Among the data in ChEMBL document CHEMBL1140118, “Design, synthesis, and structure-activity relationships of novel insulin receptor tyrosine kinase activators” (J Med Chem, 2008) are Activity and EC50 values, retold here.

Structures are written as SMILES. Calls of active or inactive are those of the source. No cut-off for these calls is given here.

Test [1] deals with Insulin receptor (Homo sapiens) (UniProt P06213). Put plainly: Activation of human insulin receptor overexpressed in mouse 3T3-HIR cells assessed as increase in phosphotyrosine at >=18 uM in absence of insulin. The format is cell-based.
Sequence of Insulin receptor (Homo sapiens) (P06213 28-758 limits assumed): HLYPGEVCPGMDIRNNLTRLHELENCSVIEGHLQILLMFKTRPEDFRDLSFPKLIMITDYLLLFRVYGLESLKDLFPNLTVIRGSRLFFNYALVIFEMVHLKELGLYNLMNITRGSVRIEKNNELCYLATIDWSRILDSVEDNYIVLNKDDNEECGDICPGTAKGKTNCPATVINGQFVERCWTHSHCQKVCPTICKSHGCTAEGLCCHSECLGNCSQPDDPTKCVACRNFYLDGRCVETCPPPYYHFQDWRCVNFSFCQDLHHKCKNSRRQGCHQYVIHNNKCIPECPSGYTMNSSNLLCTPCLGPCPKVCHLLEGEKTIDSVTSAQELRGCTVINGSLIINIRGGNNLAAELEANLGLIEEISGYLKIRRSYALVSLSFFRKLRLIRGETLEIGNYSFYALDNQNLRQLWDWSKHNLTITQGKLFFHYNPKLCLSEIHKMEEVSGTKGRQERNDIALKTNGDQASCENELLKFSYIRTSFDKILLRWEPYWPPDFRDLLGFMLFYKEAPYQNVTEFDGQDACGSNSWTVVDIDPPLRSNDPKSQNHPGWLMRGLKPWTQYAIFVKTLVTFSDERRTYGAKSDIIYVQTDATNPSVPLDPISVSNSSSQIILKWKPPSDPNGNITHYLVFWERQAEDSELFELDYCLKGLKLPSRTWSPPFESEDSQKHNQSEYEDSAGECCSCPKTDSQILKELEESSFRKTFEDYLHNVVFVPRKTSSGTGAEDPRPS
Sequence of Insulin receptor (Homo sapiens) (P06213 763-1382 limits assumed): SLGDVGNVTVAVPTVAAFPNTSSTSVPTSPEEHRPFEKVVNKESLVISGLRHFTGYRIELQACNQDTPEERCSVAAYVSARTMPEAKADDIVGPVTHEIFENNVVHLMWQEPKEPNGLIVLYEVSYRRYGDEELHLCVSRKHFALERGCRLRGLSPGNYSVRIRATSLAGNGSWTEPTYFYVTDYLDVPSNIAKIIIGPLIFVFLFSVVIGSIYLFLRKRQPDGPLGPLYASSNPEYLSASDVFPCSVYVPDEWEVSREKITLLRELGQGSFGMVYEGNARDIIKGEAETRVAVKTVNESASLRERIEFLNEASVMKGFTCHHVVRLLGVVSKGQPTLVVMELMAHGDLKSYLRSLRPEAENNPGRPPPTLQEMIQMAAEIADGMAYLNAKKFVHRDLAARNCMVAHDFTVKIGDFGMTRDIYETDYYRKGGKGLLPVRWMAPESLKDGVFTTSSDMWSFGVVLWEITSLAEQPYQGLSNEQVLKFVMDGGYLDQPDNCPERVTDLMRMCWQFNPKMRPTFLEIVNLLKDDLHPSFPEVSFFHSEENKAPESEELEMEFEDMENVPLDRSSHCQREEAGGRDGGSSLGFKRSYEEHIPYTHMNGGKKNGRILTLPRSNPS
The test system of test [2] is 3T3-L1. Put plainly: Increase in glucose transport in mouse 3T3-L1 cells at 30 uM in absence of insulin. The format is functional. An outline of the steps:
(§1)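 Differentiated 3T3-L1 adipocytes (induced 72 h with dexamethasone, IBMX and insulin, then 48 h with insulin, then 4 days in normal medium) were serum-starved 16 h in 0.1% BSA. Compound was added without insulin for 30 min at 37 °C. Uptake of 0.5 µCi/mL 2-deoxy-D-[14C]glucose over 30 min was read by scintillation counting of lysates after a cold PBS rinse.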

The subject of test [3] is 3T3-L1. Put plainly: Increase in insulin-stimulated glucose transport in mouse 3T3-L1 cells at >=30 uM in presence of insulin. In kind it is functional, cell-based.
In test [4] the test system is 3T3-L1. Put plainly: Increase in GLUT4 content in mouse 3T3-L1 cell plasma membrane at 56 uM in presence of insulin. In kind it is functional.
Test [5] has as its system Rattus norvegicus. Put plainly: Reduction in blood glucose level in streptozotocin-induced hypoinsulinemic CD rat at 50 mg/kg, ip after 30 mins after glucose loading by oral glucose tolerance test. In kind it is functional. Also on record: scale not given: the % may be the effect or the level left. An outline of the steps: (§2)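 Male CD IGS rats (250-300 g) received streptozotocin 60 mg/kg ip and were enrolled if fed glucose was ≥250 mg/dL. On day 4 post-STZ they were fasted overnight and randomized on baseline glucose (n = 12/group). They got compound or PBS, then a 50% dextrose load by gavage (4 mL/kg). Tail blood glucose was read by glucometer, and groups were compared by unpaired t test.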

In test [6] the test system is Rattus norvegicus. Put plainly: Reduction in blood glucose level in streptozotocin-induced hypoinsulinemic CD rat at 1000 mg/kg, po after 30 mins after glucose loading by oral glucose tolerance test. In kind it is functional. Also on record: scale not given: the % may be the effect or the level left. A digest of the protocol: as §2
Test [7] concerns 3T3-L1. Put plainly: Increase in glucose transport in mouse 3T3-L1 cells at 50 uM in absence of insulin. The format is functional. A digest of the protocol:
as §1

Another test addresses Insulin receptor (Mus musculus, UniProt P15208). Put plainly: Activation of insulin receptor tyrosine kinase in mouse 3T3-L1 cells assessed as increase in 2-deoxy-D-[14C]glucose transport in presence of insulin. In kind it is cell-based. A digest of the protocol:
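Differentiated, 16 h serum-starved 3T3-L1 adipocytes were exposed to compound plus 5.6 nM insulin (submaximal) for 30 min at 37 °C. They were then pulsed 30 min with 0.5 µCi/mL 2-deoxy-D-[14C]glucose and lysate counts were read. Four concentrations were tested in triplicate. EC50 came from nonlinear regression of untransformed data, given as mean ± SEM when n ≥ 3.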

Test [8] concerns the target Insulin receptor (Homo sapiens) (UniProt P06213). Put plainly: Activation of human insulin receptor overexpressed in mouse 3T3-HIR cells assessed as increase in phosphotyrosine at 3 uM in presence of insulin. In kind it is cell-based.
For test [9], the target named is Insulin receptor (Mus musculus) (UniProt P15208). Put plainly: Activation of insulin receptor tyrosine kinase in mouse 3T3-L1 cells assessed as increase in 2-deoxy-D-[14C]glucose transport in absence of insulin. The format is cell-based. A digest of the protocol: as §1
Sequence of Insulin receptor (Mus musculus) (P15208 28-748 limits assumed): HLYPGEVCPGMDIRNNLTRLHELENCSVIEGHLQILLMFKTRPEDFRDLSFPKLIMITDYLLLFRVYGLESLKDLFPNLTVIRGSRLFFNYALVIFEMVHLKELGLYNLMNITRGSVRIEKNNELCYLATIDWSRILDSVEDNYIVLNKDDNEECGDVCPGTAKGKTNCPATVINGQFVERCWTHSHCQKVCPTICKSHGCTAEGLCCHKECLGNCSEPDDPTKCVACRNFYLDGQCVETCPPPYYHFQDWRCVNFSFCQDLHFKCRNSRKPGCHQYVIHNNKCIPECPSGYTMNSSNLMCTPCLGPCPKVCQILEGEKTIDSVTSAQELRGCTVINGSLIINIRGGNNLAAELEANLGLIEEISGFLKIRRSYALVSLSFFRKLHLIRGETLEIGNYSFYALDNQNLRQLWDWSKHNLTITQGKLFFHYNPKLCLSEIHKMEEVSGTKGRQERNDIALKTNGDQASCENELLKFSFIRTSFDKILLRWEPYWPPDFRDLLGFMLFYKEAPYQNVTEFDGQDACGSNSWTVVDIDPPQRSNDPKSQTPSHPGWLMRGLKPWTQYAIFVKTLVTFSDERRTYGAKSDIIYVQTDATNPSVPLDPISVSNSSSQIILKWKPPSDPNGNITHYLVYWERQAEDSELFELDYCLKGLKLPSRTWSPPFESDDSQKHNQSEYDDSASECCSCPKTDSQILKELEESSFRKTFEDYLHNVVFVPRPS
Sequence of Insulin receptor (Mus musculus) (P15208 753-1372 limits assumed): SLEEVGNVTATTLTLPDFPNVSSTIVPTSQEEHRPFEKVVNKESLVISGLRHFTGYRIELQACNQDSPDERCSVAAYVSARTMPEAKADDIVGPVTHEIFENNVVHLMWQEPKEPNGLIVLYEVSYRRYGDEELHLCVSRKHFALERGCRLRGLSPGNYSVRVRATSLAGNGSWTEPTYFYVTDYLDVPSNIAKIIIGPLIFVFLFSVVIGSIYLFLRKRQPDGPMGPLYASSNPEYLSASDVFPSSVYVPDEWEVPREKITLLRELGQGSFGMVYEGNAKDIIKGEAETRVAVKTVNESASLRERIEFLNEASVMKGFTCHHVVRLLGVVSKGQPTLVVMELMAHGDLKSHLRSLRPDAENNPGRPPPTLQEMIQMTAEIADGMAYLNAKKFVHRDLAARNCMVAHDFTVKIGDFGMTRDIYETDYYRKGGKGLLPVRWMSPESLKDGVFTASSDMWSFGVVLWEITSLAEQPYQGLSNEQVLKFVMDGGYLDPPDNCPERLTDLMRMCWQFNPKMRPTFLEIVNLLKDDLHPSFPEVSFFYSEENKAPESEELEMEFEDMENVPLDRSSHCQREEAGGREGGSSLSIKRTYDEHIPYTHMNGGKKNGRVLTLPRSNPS
The target of test [10] is Insulin receptor (Homo sapiens) (UniProt P06213). Put plainly: Effect on autophosphorylation of human insulin receptor cytoplasmic kinase domain. An outline of the steps: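 Recombinant human IR cytoplasmic domain (200 ng) in 50 mM Tris pH 7.4 with 2 mM MnCl2, 10 mM MgCl2, 50 µM ATP and [γ-32P]ATP (10 µCi) was incubated with varied compound concentrations for 10 min at 25 °C. Incorporated label was measured by scintillation counting, either of excised SDS-PAGE bands or of TCA precipitates washed with phosphoric acid.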

Sequence of Insulin receptor (P15208 28-748 limits assumed): as the sequence (P15208 28-748 limits assumed) above
Sequence of Insulin receptor (P15208 753-1372 limits assumed): as the sequence (P15208 753-1372 limits assumed) above

Consider `O=C(Nc1ccc2c(O)cc(S(=O)(=O)Nc3ccc(Cl)c(S(=O)(=O)[O-])c3)cc2c1)Nc1ccc2c(O)cc(S(=O)(=O)Nc3ccc(Cl)c(S(=O)(=O)[O-])c3)cc2c1.[Na+].[Na+]`, for which the outcome (in test [1]; with 3T3-L1 [3]) was Active. In addition, the Activity with 3T3-L1 [2] is 340%; with 3T3-L1 [4] it was 85%; with Rattus norvegicus [5] it was 25%; with Rattus norvegicus [6], 32%; in the test with 3T3-L1 [7], 875%; in test [8] it was 75%. Further, the 50% effective concentration (EC50) (commonly the concentration giving half of the maximal effect) at Insulin receptor came out at 5 µM.
In the case of `O=C(Nc1ccc2c(O)c(/N=N/c3ccc(/N=N/c4ccc(S(=O)(=O)O)cc4)cc3S(=O)(=O)O)c(S(=O)(=O)O)cc2c1)Nc1ccc2c(O)cc(S(=O)(=O)O)c(/N=N/c3ccc(/N=N/c4ccc(S(=O)(=O)O)cc4)cc3S(=O)(=O)O)c2c1`, the outcome in test [9] was inactive. Besides, the EC50 on Insulin receptor is 90 µM. In addition, the Activity result in test [10] was “Dose-dependent effect”.
Turning to `O=C(Nc1ccc2c(O)cc(S(=O)(=O)Nc3cccc(S(=O)(=O)O)c3)cc2c1)Nc1ccc2c(O)cc(S(=O)(=O)Nc3cccc(S(=O)(=O)O)c3)cc2c1`, at Insulin receptor, the EC50 is 26 µM. The Activity entry in test [10] was “Dose-dependent effect”.
